Test results as given in ChEMBL document CHEMBL2384994, “Discovery and evaluation of piperid-4-one-containing mono-carbonyl analogs of curcumin as anti-inflammatory agents” (Bioorg Med Chem, 2013).
The source made the active and inactive calls. No cut-off for these calls is given here.

Experiments:
[1] = target: MAP kinase p38 (Mus musculus) (UniProt P47811+O08911+Q9WUI1+Q9Z1B7); assay: Inhibition of LPS-induced p38 phosphorylation in ICR mouse MPM cells at 10 uM incubated for 2 hrs prior to LPS-challenge measured after 1 hr by Western blot analysis; format: cell-based
Method in brief: (§1)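 Primary peritoneal macrophages from ICR mice plated at 1.2 × 10⁶/plate overnight. Pretreated with DMSO or compound for 2 h, then LPS 10 ng/mL for 1 h. Cells lysed; 40–60 µg lysate run on 10% SDS-PAGE and blotted to nitrocellulose. Blocked in TBS pH 7.6 with 0.05% Tween 20 and 5% milk. Probed for IκB, p-JNK, p-ERK, p-p38 against GAPDH or the total protein. Detection by HRP secondary and ECL. Optical density given as % of control.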

RAW264.7 [2] = assay: Antiinflammatory activity in mouse RAW264.7 cells assessed as inhibition of LPS-induced IL6 release at 10 uM incubated for 2 hrs prior to LPS-challenge measured after 22 hrs by ELISA relative to LPS-treated control; format: functional
Method in brief: (§2)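 Pretreated with compound or DMSO vehicle for 2 h (screen at 10 µM; dose series 1, 5, 10 µM), then LPS 0.5 µg/mL for 22 h. Medium IL-6 measured by ELISA, normalized to cellular total protein, expressed as % of LPS control. Mean ± SE of 3–6 independent experiments.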

MPM [3] = assay: Inhibition of LPS-induced ERK phosphorylation in ICR mouse MPM cells at 10 uM incubated for 2 hrs prior to LPS-challenge measured after 1 hr by Western blot analysis; format: cell-based; method in brief: as §1
RAW264.7 [4] = assay: Antiinflammatory activity in mouse RAW264.7 cells assessed as inhibition of LPS-induced IL6 release incubated for 2 hrs prior to LPS-challenge measured after 22 hrs by ELISA; format: functional, cell-based; method in brief: as §2
RAW264.7 [5] = assay: Cytotoxicity against mouse RAW264.7 cells; format: cell-based
MPM [6] = assay: Inhibition of LPS-induced JNK phosphorylation in ICR mouse MPM cells at 10 uM incubated for 2 hrs prior to LPS-challenge measured after 1 hr by Western blot analysis; format: cell-based; method in brief: as §1
MPM [7] = assay: Inhibition of NFkappaB activation in ICR mouse MPM cells assessed as inhibition of LPS-induced IkappaB degradation at 10 uM incubated for 2 hrs prior to LPS-challenge measured after 1 hr by Western blot analysis; format: cell-based; method in brief: as §1
MPM [8] = assay: Inhibition of LPS-induced ERK phosphorylation in ICR mouse MPM cells incubated for 2 hrs prior to LPS-challenge measured after 1 hr by Western blot analysis; format: cell-based; method in brief: as §1
MPM [9] = assay: Inhibition of NFkappaB activation in ICR mouse MPM cells assessed as inhibition of LPS-induced IkappaB degradation incubated for 2 hrs prior to LPS-challenge measured after 1 hr by Western blot analysis; format: cell-based; method in brief: as §1
Mus musculus [10] = assay: Antiinflammatory activity in C57BL/6 mouse assessed as protection against LPS-induced septic death by measuring survival at 15 mg/kg, ip administered 15 mins prior to LPS challenge measured after 7 days relative to vehicle-treated control; format: functional; conditions: route intraperitoneal
Method in brief: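 Male C57BL/6 mice (18–22 g), n = 10 per group, given compound ip 15 min before LPS (20 mg/kg, iv). Compound at 2 mg/mL in water with macrogol 15 hydroxystearate (5–10% final) ± medium-chain triglycerides (0.5–2% final), dissolved at 37 °C. Vehicle was 10% solubilizer plus 2% MCT. Survival and body weight recorded every 24 h for 7 days.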

MPM [11] = assay: Inhibition of LPS-induced JNK phosphorylation in ICR mouse MPM cells incubated for 2 hrs prior to LPS-challenge measured after 1 hr by Western blot analysis; format: cell-based; method in brief: as §1
Mus musculus [12] = assay: Toxicity in C57BL/6 mouse assessed as decrease in body weight at 20 mg/kg, ip after 3 days; format: organism-based; parameters: dose 20 mg/kg, route intraperitoneal; conditions: in vivo, 72 h
Method in brief: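 Male C57BL/6 mice (18–22 g) given compound ip at 20 mg/kg, prepared at 2 mg/mL in water with macrogol 15 hydroxystearate (5–10%) ± MCT (0.5–2%). Vehicle was 10% solubilizer with 2% MCT. LPS 20 mg/kg iv given 15 min later. Body weight and survival recorded every 24 h for 7 days; n = 10 per group.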

In the case of O=C1/C(=C/c2ccc(O)cc2)CNC/C1=C\c1ccc(O)cc1, the inhibition [1] is reported as “inactive”.

Compound COc1ccc(/C=C2\CN(C)C/C(=C\c3ccc(OC)c(OC)c3)C2=O)cc1OC has an inhibition at 10 µM (RAW264.7 [2]) of 90%.

For CCCN1C/C(=C\c2ccc(OC)c(OC)c2)C(=O)/C(=C/c2ccc(OC)c(OC)c2)C1, the inhibition (MPM [3]) was “inactive”, the IC50 (RAW264.7 [4]) was 2040 nM and the inhibition (RAW264.7 [4]) was “Dose-dependent effect”. For the same compound, the inhibition at 10 µM (RAW264.7 [2]) was 90%, the inhibition [1] was “inactive” and the Activity (RAW264.7 [5]) was “Non-toxic”. For the same compound, the inhibition (MPM [6]) was “inactive” and the inhibition (MPM [7]) was “inactive”.

With O=C1/C(=C/c2ccc(O)c(O)c2)CC/C1=C\c1ccc(O)c(O)c1 the inhibition (RAW264.7 [2]) was “Active”.

COc1ccc(/C=C2\CNC/C(=C\c3ccc(OC)c(OC)c3)C2=O)cc1OC was tested, and the inhibition (MPM [3]) was “Active”, the IC50 (RAW264.7 [4]) was 2680 nM and the inhibition (RAW264.7 [4]) was “Dose-dependent effect”. For the same compound, the inhibition (MPM [8]) was “Dose-dependent effect”, the inhibition (MPM [9]) was “Dose-dependent effect” and the inhibition at 10 µM (RAW264.7 [2]) was 98%. For the same compound, the Activity (Mus musculus [10]) was 60%, the inhibition (MPM [11]) was “Dose-dependent effect” and the Activity (RAW264.7 [5]) was “Non-toxic”. For the same compound, the inhibition (MPM [6]) was “Active”, the Activity (Mus musculus [12]) was “Toxic” and the inhibition (MPM [7]) was “Active”.

With O=C(/C=C/c1ccc(O)c(O)c1)/C=C/c1ccc(O)c(O)c1 the inhibition (RAW264.7 [2]) was “Active”.

For CCN1C/C(=C\c2ccccc2Br)C(=O)/C(=C/c2ccccc2Br)C1, the inhibition (RAW264.7 [2]) was “Active”.

With COc1cc(/C=C2\CNC/C(=C\c3cc(OC)c(OC)c(OC)c3)C2=O)cc(OC)c1OC the inhibition (MPM [3]) was “Active”, the IC50 (RAW264.7 [4]) was under 1000 nM and the inhibition (RAW264.7 [4]) was “Dose-dependent effect”. The inhibition (MPM [8]) was “Dose-dependent effect”, the inhibition (MPM [9]) was “Dose-dependent effect” and the inhibition at 10 µM (RAW264.7 [2]) was 96%. The Activity (Mus musculus [10]) was 80%, the Activity (RAW264.7 [5]) was “Non-toxic” and the Activity (Mus musculus [12]) was “Toxic”. For the same compound, the inhibition (MPM [7]) was “Active”.

CCCN1C/C(=C\c2ccccc2Cl)C(=O)/C(=C/c2ccccc2Cl)C1 was tested, and the inhibition (RAW264.7 [2]) was “Active”.

For O=C1/C(=C/c2ccccc2F)CNC/C1=C\c1ccccc1F, the inhibition (RAW264.7 [2]) was “Active”.

CN1C/C(=C\c2ccccc2F)C(=O)/C(=C/c2ccccc2F)C1 was tested, and the inhibition (RAW264.7 [2]) was “Active”.

For O=C1/C(=C/c2ccc(O)c(O)c2)CCC/C1=C\c1ccc(O)c(O)c1, the inhibition (RAW264.7 [2]) was “Active”.

CN1C/C(=C\c2ccc(F)cc2)C(=O)/C(=C/c2ccc(F)cc2)C1 was tested, and the inhibition (RAW264.7 [2]) was “Active”.

For COc1cc(/C=C/C(=O)CC(=O)/C=C/c2ccc(O)c(OC)c2)ccc1O, the inhibition (MPM [6]) was “Active”.

O=C1/C(=C/c2cccc(O)c2)CNC/C1=C\c1cccc(O)c1 was tested, and the IC50 (RAW264.7 [4]) was 4190 nM, the inhibition (RAW264.7 [4]) was “Dose-dependent effect” and the Activity (RAW264.7 [5]) was “Non-toxic”.
